Assay results as given in ChEMBL document CHEMBL5543124, “Lead Compound Development of SRC-3 Inhibitors with Improved Pharmacokinetic Properties and Anticancer Efficacy” (J Med Chem, 2024).
Active and inactive are the calls of the source. The rule behind the calls is not given here.

How the values were obtained:
MCF7 = assay: Cytotoxicity against human MCF7 cells assessed as inhibition of cell growth incubated for 72 hrs by MTT assay; type: functional, cell-based; conditions: MCF7, 72 h
MDA-MB-468 [1] = assay: Cytotoxicity against human MDA-MB-468 cells assessed as inhibition of cell growth incubated for 72 hrs by MTT assay; type: functional, cell-based; conditions: MDA-MB-468, 72 h
How it was run: (§1)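 Cells seeded and grown to 70–80% confluence, then exposed for 72 h to a titration series (0.2–1000 nM). Viability read by MTT relative to untreated cells, with 6 replicates per concentration. IC50 fitted with a Hill-slope model.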

BT-474 = assay: Cytotoxicity against human BT-474 cells assessed as inhibition of cell growth incubated for 72 hrs by MTT assay; type: functional, cell-based; conditions: BT-474, 72 h; how it was run: as §1
[2] = Cytotoxicity against CD-1 mouse Primary hepatocyte assessed as inhibition of cell growth incubated for 72 hrs by MTT assay; type: toxicity, cell-based; conditions: primary hepatocytes
[3] = Clearance in CD-1 mouse at 1 mg/kg,iv administration measured upto 48 hrs by LC-MS/MS analysis; type: ADME, organism-based; conditions: in vivo
How it was run: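 Single intravenous bolus in ICR male mice (n = 3, 6 weeks); dosing solution 0.5 mg/mL in 20% DMSO, 16% PEG, 4% dextrose in PBS. Tail-vein blood (10 μL) taken at 2, 5, 15, 30 min and 1, 2, 4, 8, 24, 48 h. Plasma quantified by LC-MS/MS against a 0.5–1000 ng/mL calibration; parameters from non-compartmental analysis.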

[4] = Half life in CD-1 mouse at 10 mg/kg,po administration measured upto 48 hrs by LC-MS/MS analysis; type: ADME, organism-based; conditions: in vivo
How it was run: (§2)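 Oral gavage in ICR male mice (n = 3); dosing solution 1 mg/mL in 20% DMSO, 16% PEG, 4% dextrose in PBS. Tail-vein blood (10 μL) taken at 15, 30 min and 1, 2, 4, 8, 24, 48 h. Plasma quantified by LC-MS/MS against a 0.5–1000 ng/mL calibration; parameters from a non-compartmental extravascular model.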

[5] = Cmax in CD-1 mouse at 10 mg/kg,po administration measured upto 48 hrs by LC-MS/MS analysis; type: ADME, organism-based; conditions: in vivo; how it was run: as §2
[6] = AUC (0 to t) in CD-1 mouse at 10 mg/kg,po administration measured upto 48 hrs by LC-MS/MS analysis; type: ADME, organism-based; conditions: in vivo; how it was run: as §2
Mu-type opioid receptor = Mu-type opioid receptor (Homo sapiens, UniProt P35372); assay: Antagonist activity at OPRM1 (unknown origin) by cAMP assay; type: toxicity
How it was run: (§3)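 Tested in a commercial off-target safety screening panel of 78 targets. Values reported as RC50, taken as IC50 except for agonist mode, where RC50 is EC50.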

[7] = molecular target: T1, Prostaglandin G/H synthase 2 (Homo sapiens, UniProt P35354); assay: Inhibition of COX2 (unknown origin); type: toxicity; how it was run: as §3
T1 sequence (P35354 whole entry): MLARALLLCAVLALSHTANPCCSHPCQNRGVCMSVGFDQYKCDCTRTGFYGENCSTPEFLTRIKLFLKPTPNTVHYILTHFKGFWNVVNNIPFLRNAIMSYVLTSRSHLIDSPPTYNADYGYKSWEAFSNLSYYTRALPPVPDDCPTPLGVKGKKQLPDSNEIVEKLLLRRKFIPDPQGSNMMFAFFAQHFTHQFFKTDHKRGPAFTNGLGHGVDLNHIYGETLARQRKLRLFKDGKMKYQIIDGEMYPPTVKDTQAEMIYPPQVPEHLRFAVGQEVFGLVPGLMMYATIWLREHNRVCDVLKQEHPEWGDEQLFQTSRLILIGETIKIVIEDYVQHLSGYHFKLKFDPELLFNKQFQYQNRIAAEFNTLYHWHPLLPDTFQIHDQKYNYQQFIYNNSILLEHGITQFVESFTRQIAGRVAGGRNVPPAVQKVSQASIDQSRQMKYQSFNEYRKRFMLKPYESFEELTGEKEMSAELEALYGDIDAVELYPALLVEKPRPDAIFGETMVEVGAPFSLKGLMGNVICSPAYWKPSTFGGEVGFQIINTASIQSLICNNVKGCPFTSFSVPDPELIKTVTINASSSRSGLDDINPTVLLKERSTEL

[8] = molecular target: Voltage-gated inwardly rectifying potassium channel KCNH2 (Homo sapiens, UniProt Q12809); assay: Inhibition of hERG transfected in HEK293 cells at 10 uM by patch clamp assay; type: toxicity, cell-based; conditions: hek293, 10 µM
[9] = Toxicity in SCID mouse orthotopically xenografted with human Panc-1-Luc cells assessed as change in body weight at 10 mg/kg,ip administration once daily for 8 weeks; type: organism-based; conditions: in vivo, 1344 h
How it was run: (§4)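 Male SCID mice (8 weeks) received orthotopic pancreatic implants of Panc-1-Luc cells (0.5×10^6 per mouse). Mice randomized by luciferase imaging (n=5 per group). From day 8, dosed 10 mg/kg i.p. or solvent vehicle once daily. Body weight recorded weekly; mice euthanized at day 63.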

PANC-1 = assay: Cytotoxicity against […] SRC-3.2 knockdown human PANC-1 cells assessed as inhibition of cell growth incubated for 72 hrs by MTT assay; type: functional, cell-based; conditions: PANC-1, 72 h
How it was run: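 PANC-1 cells with stable lentiviral shRNA knockdown of SRC-3 or control shRNA; SRC-3 levels checked by western blot. Cells treated with a dose series for 72 h and viability read by MTT.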

Prostate cancer organoid [10] = assay: Antitumor activity against patient derived Prostate cancer PDX organoid assessed as reduction in organoid formation measured after 2 weeks; type: functional, tissue-based; conditions: Homo sapiens
How it was run: (§5)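 Single cells from prostate cancer PDX tumors (collagenase I/III digest); 20000 cells embedded in collagen gel and cultured overnight, then treated or vehicle for 14 days with at least 5 wells per dose. Organoids imaged and counted on day 14; groups compared by Student t test.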

Prostate cancer organoid [11] = assay: Antitumor activity against patient derived Prostate cancer PDX organoid assessed as reduction in organoid growth measured after 2 weeks; type: functional, tissue-based; conditions: Homo sapiens; how it was run: as §5
MDA-PCa-118b [12] = assay: Antitumor activity against patient derived MDA-PCa-118b cells xenografted in SCID mouse assessed as reduction in bone damage at 10 mg/kg,ip administration measured after 4 weeks by X-ray imaging analysis; type: functional, organism-based; conditions: Homo sapiens
How it was run: (§6)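 AR-PDX 118b cells (1×10^5) injected via intra-femoral artery in male SCID mice (8–9 weeks). After 2 weeks, 10 mg/kg/day ip or vehicle for 4 weeks (n = 9/group). X-ray imaging every two weeks. At the end, femurs CT-scanned (5 per group) with 3D-reconstruction tumor size, and H&E histology used for tumor/femur area ratio.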

MDA-PCa-118b [13] = assay: Antitumor activity against patient derived MDA-PCa-118b cells xenografted in SCID mouse assessed as reduction in tumor burden in femur at 10 mg/kg,ip administration measured after 4 weeks by hematoxylin and eosin staining based analysis; type: functional, organism-based; conditions: Homo sapiens; how it was run: as §6
[14] = Antitumor activity against patient derived MDA-PCa-118b cells xenografted in SCID mouse assessed as reduction in ratio of tumor area to femur area at 10 mg/kg,ip administration measured after 4 weeks by CT imaging analysis; type: functional, Homo sapiens; design: scale not given: the % may be the effect or the level left; how it was run: as §6
[15] = Toxicity in SCID mouse orthotopically xenografted with human Panc-1-Luc cells assessed as change in body weight at 10 mg/kg,ip administration once daily for 63 days; type: organism-based; conditions: in vivo, 1512 h, time 63 day; how it was run: as §4
MDA-MB-468 [16] = assay: Cytotoxicity against human MDA-MB-468 cells assessed as change in gene expression observed after 12 hrs by RNA-seq assay

Chain of Voltage-gated inwardly rectifying potassium channel KCNH2 (Q12809 whole entry): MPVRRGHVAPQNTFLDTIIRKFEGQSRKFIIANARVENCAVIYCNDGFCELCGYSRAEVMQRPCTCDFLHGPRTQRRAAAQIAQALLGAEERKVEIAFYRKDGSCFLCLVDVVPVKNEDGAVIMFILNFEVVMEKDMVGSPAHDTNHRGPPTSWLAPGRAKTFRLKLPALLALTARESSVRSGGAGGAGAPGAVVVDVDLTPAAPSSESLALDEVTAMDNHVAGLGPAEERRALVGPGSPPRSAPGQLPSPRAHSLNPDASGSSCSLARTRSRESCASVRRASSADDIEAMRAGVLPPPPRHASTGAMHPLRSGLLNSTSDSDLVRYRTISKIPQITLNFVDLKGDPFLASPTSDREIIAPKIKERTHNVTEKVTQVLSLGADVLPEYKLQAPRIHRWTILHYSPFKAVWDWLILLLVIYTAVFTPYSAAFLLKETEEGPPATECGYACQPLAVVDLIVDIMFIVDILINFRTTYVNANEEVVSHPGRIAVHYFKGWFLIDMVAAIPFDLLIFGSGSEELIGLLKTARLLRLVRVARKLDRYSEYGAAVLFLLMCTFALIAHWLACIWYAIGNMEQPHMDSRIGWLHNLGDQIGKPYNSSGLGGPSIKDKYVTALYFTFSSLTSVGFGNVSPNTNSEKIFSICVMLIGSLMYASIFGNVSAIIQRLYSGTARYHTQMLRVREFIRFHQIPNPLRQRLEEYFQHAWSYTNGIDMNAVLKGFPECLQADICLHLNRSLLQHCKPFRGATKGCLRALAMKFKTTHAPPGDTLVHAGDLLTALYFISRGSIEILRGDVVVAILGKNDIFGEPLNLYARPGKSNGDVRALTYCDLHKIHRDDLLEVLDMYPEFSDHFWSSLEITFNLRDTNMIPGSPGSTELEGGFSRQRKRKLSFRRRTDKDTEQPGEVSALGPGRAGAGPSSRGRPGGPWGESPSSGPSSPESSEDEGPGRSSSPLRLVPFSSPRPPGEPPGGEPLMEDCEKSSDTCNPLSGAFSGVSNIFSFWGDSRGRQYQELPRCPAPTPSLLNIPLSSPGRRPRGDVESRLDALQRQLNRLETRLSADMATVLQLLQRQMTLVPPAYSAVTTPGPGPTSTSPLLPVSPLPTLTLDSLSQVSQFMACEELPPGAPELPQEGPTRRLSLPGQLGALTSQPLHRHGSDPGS
Chain of Mu-type opioid receptor (P35372 whole entry): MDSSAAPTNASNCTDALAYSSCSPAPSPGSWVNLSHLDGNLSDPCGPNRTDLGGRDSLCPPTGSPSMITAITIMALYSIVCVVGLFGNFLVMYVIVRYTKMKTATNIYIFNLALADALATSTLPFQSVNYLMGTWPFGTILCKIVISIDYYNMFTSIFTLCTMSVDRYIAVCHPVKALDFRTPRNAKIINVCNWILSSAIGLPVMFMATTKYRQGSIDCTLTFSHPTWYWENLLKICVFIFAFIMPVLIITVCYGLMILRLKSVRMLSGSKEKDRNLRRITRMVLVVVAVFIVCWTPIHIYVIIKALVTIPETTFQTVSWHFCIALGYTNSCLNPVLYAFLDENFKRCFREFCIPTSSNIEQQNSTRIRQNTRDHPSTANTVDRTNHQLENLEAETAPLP

SMILES: C/C(=N\N=c1/[nH]c2cc(F)c(F)cc2n1C)c1ccc(F)cn1
- IC50 (MCF7): 3.4 nM
- IC50 (MDA-MB-468 [1]): 15 nM
- IC50 (BT-474): 0.8 nM
- IC50 at 72 h [2]: > 1000 nM
- clearance [3]: 22 mL/min/kg
- t1/2 [4]: 14.3 h
- Cmax [5]: 217 ng/mL
- AUCt [6]: 1719 ng·h/mL
- IC50 (Mu-type opioid receptor): 3100 nM
- IC50 [7]: 3000 nM
- inhibition (INH) [8]: Active
- Activity [9]: Non-Toxic
- IC50 (PANC-1): 119 nM
- Activity (Prostate cancer organoid [10]): Active
- Activity (Prostate cancer organoid [11]): Active
- Activity (MDA-PCa-118b [12]): Active
- Activity (MDA-PCa-118b [13]): Active
- Activity [14]: >50%
- Activity [15]: Non-Toxic
- Activity (MDA-MB-468 [16]): Active
